# Measurements of several laboratories.
# Target: Mitogen-activated protein kinase 1 (MAPK1, Homo sapiens, UniProt P28482)
SMILES,observed,technique,concentration,remaining binding
Cc1cnc(Nc2ccc(C(=O)N3CCC(N4CCCC4)CC3)cc2)nc1-c1cc2ccccc2s1,binding,competition with immobilised ligand,1 µM,100%
CNC(=O)[C@@H]1CC[C@@H](n2c(-c3ccc4cnccc4c3)nc3ccc(C(=O)NCc4cccc(C(N)=O)c4)cc32)C1,binding,competition with immobilised ligand,1 µM,91%
Cn1nc(C(=O)NCc2ccc(C(=O)O)cc2)cc1-c1ccc2[nH]ccc2c1,cell-free assay,competition with immobilised ligand,0.1 µM,94%
C=CC(=O)N1CCC(C(=O)NCC(=O)N2CCN(c3nc(-c4cnc(N)nc4C(F)F)nc(N4CCOCC4)n3)CC2)CC1,binding,competition with immobilised ligand,1 µM,98%
CCCOc1ccc([C@H]2[C@H](C(=O)O)[C@@H](c3ccc4c(c3)OCO4)CN2CC(=O)Nc2c(CC)cccc2CC)cc1,cell-free assay,competition with immobilised ligand,1 µM,100%
O=C(Nc1c[nH]nc1C(=O)NC1CCNCC1)c1cc(F)cc(F)c1,binding,competition with immobilised ligand,1 µM,100%
COc1cccc(CNC(=O)c2nc3scc(COCc4ccc(C(=O)O)cc4)c3c(=O)[nH]2)c1,cell-free assay,competition with immobilised ligand,1 µM,100%
O=C(NCCCN1CCOCC1)c1ccc(Nc2nccc(-c3cc4ccccc4s3)n2)cc1,binding,competition with immobilised ligand,1 µM,89%
F[C@@H]1CCN(c2nccc(-c3cnn4ncccc34)n2)C1,binding,,1 µM,100%
O=C(NCCCN1CCOCC1)c1ccc(Nc2ncc(Cl)c(-c3ccc(Cl)s3)n2)cc1,binding,competition with immobilised ligand,1 µM,100%
CN(C)c1ncc(F)c(-c2cnn3ncccc23)n1,binding,,1 µM,82%
C[C@@H](c1ccc(-n2cnc3c(N)ncnc32)cc1)N1CCc2nn(C)c(Cc3ccccc3)c2C1=O,binding,competition with immobilised ligand,0.1 µM,91%
c1cnn2ncc(-c3ccnc(N4CCC45COC5)n3)c2c1,binding,,1 µM,100%
FC(F)(F)c1ccc2c(c1)nc(-c1cccnc1)n2C1CC1,cell-free assay,competition with immobilised ligand,1 µM,100%
N[C@@H]1CCN(c2nccc(-c3cnn4ncccc34)n2)C1,binding,,1 µM,100%
CCN1CCN(Cc2ccc(C(=O)Nc3ccc(C)c(Oc4ccc5c(c4)CC(=O)N5)c3)cc2C(F)(F)F)CC1,binding,competition with immobilised ligand,1 µM,100%
Cc1cnn2ncc(-c3ccnc(N(C)C)n3)c2c1,binding,,1 µM,100%
C[C@@H]1CN(c2cc(-c3n[nH]c4ccc(OC5(C)CC5)cc34)ncn2)C[C@H](C)O1,cell-free assay,competition with immobilised ligand,0.1 µM,98%
CN(C)c1nccc(-c2cnc3ncccn23)n1,binding,,1 µM,81%
CCCCN(CCCC)C(=O)CN1C[C@@H](c2cc(OC)c3c(c2)OCO3)[C@H](C(=O)O)[C@H]1CC(C)(C)CCC,cell-free assay,competition with immobilised ligand,1 µM,82.1%
C[C@@H]1CCN(c2nccc(-c3cnn4ncccc34)n2)C1,binding,,1 µM,88%
Nc1ncc2c(n1)-c1c([nH]c3ccc(C#CC4CC4)cc13)CCCC2,binding,competition with immobilised ligand,1 µM,100%
